Source: ChEMBL document CHEMBL1126011 (J Med Chem, 1992)

Biological target: Sodium-dependent dopamine transporter (Rattus norvegicus, UniProt P23977)
Experiment: Inhibition of [3H]3-beta-(p-fluorophenyl)tropane-2beta-carboxylic acid methyl ester binding to Dopamine transporter in rat striatal membranes.
Assay type: cell membranes, Membrane
Outline: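 Male Sprague-Dawley rat (250-350 g) striata, frozen at -70 °C, homogenized in 10 mM phosphate buffer pH 7.4 with 0.32 M sucrose; 40000g pellet washed, resuspended at 1.0 mg/mL tissue. 0.5 nM [3H]-23 incubated 2 h on ice; filtration onto polyethylenimine-soaked GF/B filters, scintillation counting. IC50 from 10-12-point competition curves, 3-4 assays.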

Chain of Sodium-dependent dopamine transporter (P23977 whole entry): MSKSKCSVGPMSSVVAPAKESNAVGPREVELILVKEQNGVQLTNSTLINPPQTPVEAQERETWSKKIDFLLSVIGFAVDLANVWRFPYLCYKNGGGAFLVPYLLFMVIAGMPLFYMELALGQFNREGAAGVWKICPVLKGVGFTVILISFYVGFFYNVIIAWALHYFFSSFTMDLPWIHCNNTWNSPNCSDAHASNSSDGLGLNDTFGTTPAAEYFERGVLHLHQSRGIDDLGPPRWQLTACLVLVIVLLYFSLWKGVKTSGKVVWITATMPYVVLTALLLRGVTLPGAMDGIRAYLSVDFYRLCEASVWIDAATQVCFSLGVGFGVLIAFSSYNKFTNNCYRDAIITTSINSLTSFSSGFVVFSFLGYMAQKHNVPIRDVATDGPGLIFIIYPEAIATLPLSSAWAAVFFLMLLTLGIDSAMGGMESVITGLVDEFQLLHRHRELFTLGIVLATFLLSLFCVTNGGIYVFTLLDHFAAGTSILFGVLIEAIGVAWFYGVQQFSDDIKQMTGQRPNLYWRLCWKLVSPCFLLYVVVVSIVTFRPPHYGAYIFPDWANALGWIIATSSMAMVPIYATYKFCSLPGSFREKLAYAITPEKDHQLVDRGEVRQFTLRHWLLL

| SMILES | IC50 [nM] |
| --- | --- |
| CN1[C@@H]2CC[C@H]1C[C@H](OC(=O)c1ccccc1)C2 | 5180 |
| CN1C2CC[C@@H]1C[C@H](OC(=O)c1ccccc1)C2C(=O)OCCc1ccccc1 (stereo partly drawn) | 248 |
| CN1C2CC[C@@H]1C[C@H](OC(=O)c1ccccc1)C2C(=O)OCCCc1ccccc1 (stereo partly drawn) | 139 |
| CCCOC(=O)C1C2CC[C@H](C[C@@H]1OC(=O)c1ccccc1)N2C (stereo partly drawn) | 191 |
| CN1C2CC[C@@H]1C[C@H](OC(=O)c1ccccc1)C2C(=O)OCc1ccccc1 (stereo partly drawn) | 257 |
| CCOC(=O)C1C2CC[C@H](C[C@@H]1OC(=O)c1ccccc1)N2C (stereo partly drawn) | 130 |
| CN1C2CC[C@@H]1C[C@H](OC(=O)c1ccccc1)C2CO (stereo partly drawn) | 561 |
| CN1C2CC[C@@H]1C[C@H](OC(=O)c1ccccc1)C2C(=O)Oc1ccccc1 (stereo partly drawn) | 112 |
| CN1C2CC[C@@H]1C[C@H](OC(=O)c1ccccc1)C2C(=O)OCCc1ccc(N)cc1 (stereo partly drawn) | 72 |
| CCOC(=O)CCC(=O)Nc1ccc(CCOC(=O)C2C3CC[C@H](C[C@@H]2OC(=O)c2ccccc2)N3C)cc1 (stereo partly drawn) | 86 |
| CN1C2CC[C@@H]1C[C@H](OC(=O)c1ccccc1)C2C(=O)OCCc1ccc([N+](=O)[O-])cc1 (stereo partly drawn) | 601 |
| CN1C2CC[C@@H]1C[C@H](OC(=O)c1ccccc1)C2C(=O)OCCc1ccc(Cl)cc1 (stereo partly drawn) | 271 |
| CC(=O)OCC1C2CC[C@H](C[C@@H]1OC(=O)c1ccccc1)N2C (stereo partly drawn) | 272 |
| CN1C2CC[C@@H]1C[C@H](OC(=O)c1ccccc1)C2C(=O)OCCc1ccc(N=C=S)cc1 (stereo partly drawn) | 196 |
| CN1C2CC[C@@H]1C[C@H](OC(=O)c1ccccc1)C2C(=O)OCCc1ccc(NC(=O)CBr)cc1 (stereo partly drawn) | 61 |
| CNC(=O)C1C2CC[C@H](C[C@@H]1OC(=O)c1ccccc1)N2C (stereo partly drawn) | 3180 |
| CN1C2CC[C@@H]1C[C@H](OC(=O)c1ccccc1)C2C(=O)OCCc1ccc(N=[N+]=[N-])cc1 (stereo partly drawn) | 227 |
| CN1C2CC[C@@H]1C[C@H](OC(=O)c1ccccc1)C2C(=O)OC/C=C/c1ccccc1 (stereo partly drawn) | 371 |
